Assay results taken from ChEMBL document CHEMBL1212913, “Quinazolin-4-one derivatives: A novel class of noncompetitive NR2C/D subunit-selective N-methyl-D-aspartate receptor antagonists” (J Med Chem, 2010).

Legend:
Glutamate receptor 1 = Glutamate receptor 1 (Rattus norvegicus, UniProt P19490); assay: Antagonist activity at rat recombinant GLuR1 expressed in Xenopus oocytes assessed as inhibition of glutamate-induced current by two-electrode voltage-clamp electrophysiology; format: functional, cell-based, Oocyte
Procedure, shortened: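 Two-electrode voltage clamp at −40 mV on Xenopus oocytes expressing rat GluR1, perfused with 90 NaCl, 1.0 KCl, 0.5 BaCl2, 0.005 EDTA, 10 HEPES (mM), pH 7.4, 23°C; activated by 100 μM glutamate. From 20 mM DMSO stocks, 5-7 concentrations, ≥4 oocytes each. Hill fit to mean composite curves normalized to control, minimum usually fixed at 0. Response >75% at 100 μM reported as >300 μM.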

[1] = target: Glutamate NMDA receptor; Grin1/Grin2a (Rattus norvegicus, UniProt P35439+Q00959); assay: Antagonist activity at rat recombinant NR1-NR2A receptor expressed in Xenopus oocytes at holding potential of -40mV by two-electrode voltage-clamp electrophysiology; format: functional, cell-based, Oocyte
Procedure, shortened: (§1)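 Oocytes expressing rat NR1-1a with NR2A, NR2B, NR2C or NR2D, clamped at −40 mV in Ba2+/HEPES recording solution pH 7.4, 23°C. Current evoked by 100 μM glutamate plus 30 μM glycine. Final DMSO 0.05-0.5%, 5-7 inhibitor concentrations, ≥4 oocytes each. IC50 from Hill fit of normalized mean composite data. […] Some NR2A oocytes given BAPTA-AM or K-BAPTA.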

[2] = target: Glutamate NMDA receptor; Grin1/Grin2b (Rattus norvegicus, UniProt P35439+Q00960); assay: Antagonist activity at rat recombinant NR1-NR2B receptor expressed in Xenopus oocytes at holding potential of -40mV by two-electrode voltage-clamp electrophysiology; format: functional, cell-based, Oocyte; procedure, shortened: as §1
[3] = target: Ionotropic glutamate receptor NMDA 1/2D (Rattus norvegicus, UniProt P35439+Q62645); assay: Antagonist activity at rat recombinant NR1-NR2D receptor expressed in Xenopus oocytes at holding potential of -40mV by two-electrode voltage-clamp electrophysiology; format: functional, cell-based, Oocyte
Procedure, shortened: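 Oocytes expressing rat NR1-1a with NR2A, NR2B, NR2C or NR2D, clamped at −40 mV in Ba2+/HEPES recording solution pH 7.4, 23°C. Current evoked by 100 μM glutamate plus 30 μM glycine. Final DMSO 0.05-0.5%, 5-7 inhibitor concentrations, ≥4 oocytes each. IC50 from Hill fit of normalized mean composite data. Some NR2A oocytes given BAPTA-AM or K-BAPTA.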

[4] = target: Glutamate NMDA receptor; Grin1/Grin2c (Rattus norvegicus, UniProt P35439+Q00961); assay: Antagonist activity at rat recombinant NR1-NR2C receptor expressed in Xenopus oocytes at holding potential of -40mV by two-electrode voltage-clamp electrophysiology; format: functional, cell-based, Oocyte; procedure, shortened: as §1
Rattus norvegicus [5] = organism: Rattus norvegicus; assay: Selectivity ratio of IC50 for rat recombinant NR1-NR2A receptor to IC50 for rat recombinant NR1-NR2D receptor
Procedure, shortened: (§2)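 Ratio of fitted IC50 values, either NR2A/NR2D or GluR1/NR2D, from two-electrode voltage-clamp Hill fits in oocytes. Where noted, calculated from IC50 values rounded to the nearest μM.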

Rattus norvegicus [6] = organism: Rattus norvegicus; assay: Selectivity ratio of IC50 for rat recombinant GLuR1 to IC50 for rat recombinant NR1-NR2D receptor; procedure, shortened: as §2

Glutamate NMDA receptor; Grin1/Grin2c, sequence (Q00961 whole entry, other chains not shown): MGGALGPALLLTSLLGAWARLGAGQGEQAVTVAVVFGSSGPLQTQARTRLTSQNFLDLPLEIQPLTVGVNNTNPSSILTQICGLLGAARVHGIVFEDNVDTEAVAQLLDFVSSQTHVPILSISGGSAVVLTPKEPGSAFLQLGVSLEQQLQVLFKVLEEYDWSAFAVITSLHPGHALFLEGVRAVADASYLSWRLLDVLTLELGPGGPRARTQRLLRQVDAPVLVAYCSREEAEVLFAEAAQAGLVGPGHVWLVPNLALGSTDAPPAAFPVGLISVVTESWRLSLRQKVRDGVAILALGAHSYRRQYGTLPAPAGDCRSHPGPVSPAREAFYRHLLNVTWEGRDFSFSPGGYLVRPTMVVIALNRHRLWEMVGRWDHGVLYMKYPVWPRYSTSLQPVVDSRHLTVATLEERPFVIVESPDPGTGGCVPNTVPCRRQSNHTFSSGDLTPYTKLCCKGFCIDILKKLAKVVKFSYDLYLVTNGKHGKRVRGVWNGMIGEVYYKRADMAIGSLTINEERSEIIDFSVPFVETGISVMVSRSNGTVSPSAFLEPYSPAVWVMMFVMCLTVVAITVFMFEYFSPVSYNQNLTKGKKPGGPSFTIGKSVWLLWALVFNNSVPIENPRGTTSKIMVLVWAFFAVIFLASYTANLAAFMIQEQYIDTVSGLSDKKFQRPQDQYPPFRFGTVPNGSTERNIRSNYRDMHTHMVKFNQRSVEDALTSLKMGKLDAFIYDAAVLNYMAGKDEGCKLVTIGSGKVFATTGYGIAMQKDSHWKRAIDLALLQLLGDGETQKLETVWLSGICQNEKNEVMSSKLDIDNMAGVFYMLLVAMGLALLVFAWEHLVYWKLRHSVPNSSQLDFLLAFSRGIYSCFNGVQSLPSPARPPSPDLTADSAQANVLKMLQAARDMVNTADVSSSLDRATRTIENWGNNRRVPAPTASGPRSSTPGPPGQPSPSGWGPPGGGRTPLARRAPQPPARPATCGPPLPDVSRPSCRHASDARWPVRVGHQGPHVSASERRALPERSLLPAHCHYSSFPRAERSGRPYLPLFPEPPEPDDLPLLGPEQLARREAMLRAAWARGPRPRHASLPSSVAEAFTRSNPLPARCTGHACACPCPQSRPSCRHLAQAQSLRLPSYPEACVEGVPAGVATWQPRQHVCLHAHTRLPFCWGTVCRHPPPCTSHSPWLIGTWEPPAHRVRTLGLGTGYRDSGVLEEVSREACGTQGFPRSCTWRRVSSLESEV
Glutamate NMDA receptor; Grin1/Grin2a, sequence (Q00959 whole entry, other chains not shown): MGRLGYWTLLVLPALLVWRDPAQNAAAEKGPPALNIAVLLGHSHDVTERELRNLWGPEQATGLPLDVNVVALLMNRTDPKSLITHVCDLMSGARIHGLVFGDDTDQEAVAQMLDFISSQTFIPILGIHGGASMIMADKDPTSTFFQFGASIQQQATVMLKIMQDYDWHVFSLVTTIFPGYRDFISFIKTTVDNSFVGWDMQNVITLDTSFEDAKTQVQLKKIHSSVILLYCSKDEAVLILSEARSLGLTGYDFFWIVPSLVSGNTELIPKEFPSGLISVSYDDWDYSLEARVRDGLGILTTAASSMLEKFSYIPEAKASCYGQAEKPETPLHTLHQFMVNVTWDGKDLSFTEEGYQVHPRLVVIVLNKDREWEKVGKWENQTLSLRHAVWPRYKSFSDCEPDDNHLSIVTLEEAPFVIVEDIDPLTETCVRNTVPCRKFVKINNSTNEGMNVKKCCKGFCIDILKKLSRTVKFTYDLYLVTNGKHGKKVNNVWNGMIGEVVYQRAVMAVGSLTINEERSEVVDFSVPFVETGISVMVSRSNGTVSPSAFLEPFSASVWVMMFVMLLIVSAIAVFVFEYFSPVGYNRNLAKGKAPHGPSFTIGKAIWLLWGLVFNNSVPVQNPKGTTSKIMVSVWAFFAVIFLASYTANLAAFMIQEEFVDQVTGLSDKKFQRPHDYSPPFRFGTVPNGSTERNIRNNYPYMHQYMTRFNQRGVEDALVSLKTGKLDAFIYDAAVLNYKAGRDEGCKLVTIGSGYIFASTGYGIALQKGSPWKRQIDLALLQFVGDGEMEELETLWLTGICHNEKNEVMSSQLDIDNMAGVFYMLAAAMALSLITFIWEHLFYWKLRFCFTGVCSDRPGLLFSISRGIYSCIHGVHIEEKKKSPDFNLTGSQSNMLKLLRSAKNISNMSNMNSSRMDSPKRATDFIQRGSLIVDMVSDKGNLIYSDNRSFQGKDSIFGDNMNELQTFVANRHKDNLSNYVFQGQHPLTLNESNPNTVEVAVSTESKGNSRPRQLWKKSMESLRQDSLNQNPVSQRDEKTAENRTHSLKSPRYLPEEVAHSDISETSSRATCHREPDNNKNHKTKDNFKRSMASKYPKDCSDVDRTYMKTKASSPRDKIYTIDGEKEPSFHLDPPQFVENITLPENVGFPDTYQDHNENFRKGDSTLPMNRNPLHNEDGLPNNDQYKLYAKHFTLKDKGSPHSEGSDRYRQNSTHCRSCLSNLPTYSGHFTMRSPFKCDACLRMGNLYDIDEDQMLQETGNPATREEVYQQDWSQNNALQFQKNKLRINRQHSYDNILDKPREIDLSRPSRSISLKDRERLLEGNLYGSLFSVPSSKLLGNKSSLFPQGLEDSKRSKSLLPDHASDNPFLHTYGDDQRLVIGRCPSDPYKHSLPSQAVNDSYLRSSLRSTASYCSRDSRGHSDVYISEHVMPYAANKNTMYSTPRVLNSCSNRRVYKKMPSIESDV
Glutamate receptor 1, sequence (P19490 whole entry, the tested form may be a part): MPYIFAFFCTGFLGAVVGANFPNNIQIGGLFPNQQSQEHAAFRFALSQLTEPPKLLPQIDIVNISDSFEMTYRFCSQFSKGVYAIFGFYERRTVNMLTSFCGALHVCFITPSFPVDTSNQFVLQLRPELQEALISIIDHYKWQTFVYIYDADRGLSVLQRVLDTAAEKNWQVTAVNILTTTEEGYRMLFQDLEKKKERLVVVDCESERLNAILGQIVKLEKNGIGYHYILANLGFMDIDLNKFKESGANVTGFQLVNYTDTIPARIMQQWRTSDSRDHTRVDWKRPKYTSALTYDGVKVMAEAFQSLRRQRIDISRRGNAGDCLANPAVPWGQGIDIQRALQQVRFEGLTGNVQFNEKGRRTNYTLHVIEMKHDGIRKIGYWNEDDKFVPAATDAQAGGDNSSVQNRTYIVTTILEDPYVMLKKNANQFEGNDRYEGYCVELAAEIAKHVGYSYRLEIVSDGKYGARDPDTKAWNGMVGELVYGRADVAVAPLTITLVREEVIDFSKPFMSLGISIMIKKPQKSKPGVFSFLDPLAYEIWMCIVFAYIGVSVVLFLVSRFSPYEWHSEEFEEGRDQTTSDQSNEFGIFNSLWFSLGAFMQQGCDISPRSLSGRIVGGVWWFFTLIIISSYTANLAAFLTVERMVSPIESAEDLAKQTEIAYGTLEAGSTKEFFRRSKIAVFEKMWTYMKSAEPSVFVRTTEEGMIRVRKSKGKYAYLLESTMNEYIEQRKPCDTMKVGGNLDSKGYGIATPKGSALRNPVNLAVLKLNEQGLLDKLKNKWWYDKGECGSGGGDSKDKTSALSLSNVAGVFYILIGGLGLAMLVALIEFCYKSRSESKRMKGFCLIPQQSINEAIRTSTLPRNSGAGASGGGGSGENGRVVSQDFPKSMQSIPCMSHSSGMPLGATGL
Ionotropic glutamate receptor NMDA 1/2D, sequence (Q62645 whole entry, other chains not shown): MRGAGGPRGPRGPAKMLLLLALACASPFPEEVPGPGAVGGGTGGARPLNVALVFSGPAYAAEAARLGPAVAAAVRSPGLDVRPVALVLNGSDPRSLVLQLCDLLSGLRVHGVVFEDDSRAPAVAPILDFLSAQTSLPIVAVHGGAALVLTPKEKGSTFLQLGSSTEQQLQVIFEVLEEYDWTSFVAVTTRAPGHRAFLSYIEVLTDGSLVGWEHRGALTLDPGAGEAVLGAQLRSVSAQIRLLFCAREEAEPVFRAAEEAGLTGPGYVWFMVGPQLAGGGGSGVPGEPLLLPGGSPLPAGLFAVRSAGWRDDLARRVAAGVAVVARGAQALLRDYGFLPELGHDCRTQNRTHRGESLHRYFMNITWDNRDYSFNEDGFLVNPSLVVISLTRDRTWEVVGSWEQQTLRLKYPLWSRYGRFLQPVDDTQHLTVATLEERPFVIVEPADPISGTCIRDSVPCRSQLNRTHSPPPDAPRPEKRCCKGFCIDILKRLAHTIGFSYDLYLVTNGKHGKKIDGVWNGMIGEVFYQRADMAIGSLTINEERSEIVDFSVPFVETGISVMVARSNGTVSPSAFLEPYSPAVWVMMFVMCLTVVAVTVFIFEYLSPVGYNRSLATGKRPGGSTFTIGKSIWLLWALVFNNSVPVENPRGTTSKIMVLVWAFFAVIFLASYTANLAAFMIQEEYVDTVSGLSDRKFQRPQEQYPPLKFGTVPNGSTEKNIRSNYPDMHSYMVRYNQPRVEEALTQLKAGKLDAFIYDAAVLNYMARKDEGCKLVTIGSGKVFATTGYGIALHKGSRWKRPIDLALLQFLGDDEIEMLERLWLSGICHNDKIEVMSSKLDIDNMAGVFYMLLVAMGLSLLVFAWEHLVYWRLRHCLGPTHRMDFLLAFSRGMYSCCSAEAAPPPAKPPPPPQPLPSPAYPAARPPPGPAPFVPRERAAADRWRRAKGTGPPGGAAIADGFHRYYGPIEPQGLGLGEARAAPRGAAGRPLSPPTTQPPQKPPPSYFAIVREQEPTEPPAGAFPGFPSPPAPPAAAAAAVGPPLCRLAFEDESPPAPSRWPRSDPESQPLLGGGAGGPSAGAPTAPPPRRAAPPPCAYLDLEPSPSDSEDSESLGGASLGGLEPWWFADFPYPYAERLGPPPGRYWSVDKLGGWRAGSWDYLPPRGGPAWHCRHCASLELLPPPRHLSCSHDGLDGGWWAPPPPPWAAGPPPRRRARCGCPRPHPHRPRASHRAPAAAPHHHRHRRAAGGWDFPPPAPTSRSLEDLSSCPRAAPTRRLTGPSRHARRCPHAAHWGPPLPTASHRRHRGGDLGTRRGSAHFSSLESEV

| IC50 (Glutamate receptor 1) | IC50 ([1]; read-out: IC50) | IC50 ([2]; read-out: IC50) | IC50 [3] | Ratio IC50 (Rattus norvegicus [5]) | SMILES | IC50 [4] | Ratio IC50 (Rattus norvegicus [6]) | IC50 ([1]; oocyte) | IC50 ([2]; oocyte) |
| --- | --- | --- | --- | --- | --- | --- | --- | --- | --- |
| > 300 µM | > 300 µM | 110 µM | 14 µM |  | O=C(O)c1ccc(-n2c(/C=C/c3cccc([N+](=O)[O-])c3)nc3cccc(Cl)c3c2=O)cc1 | 22 µM |  |  |  |
| > 300 µM | > 300 µM | 262 µM | 16 µM |  | O=C(O)c1ccc(-n2c(/C=C/c3ccc4c(c3)OCCO4)nc3ccccc3c2=O)cc1 | 26 µM |  |  |  |
| 7 µM | 36 µM | 33 µM | 7 µM | 5 | O=C(O)c1ccc(-n2c(/C=C/c3cccc([N+](=O)[O-])c3)nc3ccc(F)cc3c2=O)cc1 |  | 1 |  |  |
| > 300 µM | 197 µM | 206 µM | 7 µM | 28 | COc1ccc2nc(/C=C/c3ccc([N+](=O)[O-])cc3)n(-c3ccc(C(=O)O)cc3)c(=O)c2c1 | 13 µM |  |  |  |
| 233 µM | 61 µM | 55 µM | 15 µM | 4 | O=C(O)c1ccc(-n2c(/C=C/c3ccc(C(F)(F)F)cc3)nc3ccccc3c2=O)cc1 |  | 16 |  |  |
| > 300 µM | > 300 µM | 78 µM | 282 µM |  | Cc1ccc2nc(CCc3ccccc3)n(-c3ccc(C(=O)O)cc3)c(=O)c2c1 | 184 µM |  |  |  |
| 110 µM | 38 µM | 35 µM | 36 µM | 1 | O=C(O)c1ccc(-n2c(/C=C/c3ccc(O)cc3)nc3ccccc3c2=O)cc1 |  | 3 |  |  |
| > 300 µM | 41 µM | 138 µM | 17 µM | 2 | Cc1ccc(/C=C/c2nc3ccccc3c(=O)n2-c2ccc(C(=O)O)cc2)cc1 |  |  |  |  |
| > 300 µM | > 300 µM | 279 µM | 8 µM |  | O=C(O)c1cccc(-n2c(/C=C/c3ccc([N+](=O)[O-])cc3)nc3ccc(I)cc3c2=O)c1 | 9 µM |  |  |  |
| > 300 µM | > 300 µM | > 300 µM | 1 µM | > 150 | O=C(O)c1ccc(-n2c(/C=C/c3ccc([N+](=O)[O-])cc3)nc3ccc(I)cc3c2=O)cc1 | 2 µM |  |  |  |
| 38 µM | 88 µM | 51 µM | 16 µM | 6 | COc1ccccc1/C=C/c1nc2ccccc2c(=O)n1-c1ccc(C(=O)O)cc1 |  | 2 |  |  |
| > 300 µM | 238 µM | 238 µM | 16 µM | 15 | COc1ccc2nc(/C=C/c3ccc([N+](=O)[O-])cc3)n(-c3cccc(C(=O)O)c3)c(=O)c2c1 | 21 µM |  |  |  |
| > 300 µM | 21 µM | 34 µM | 18 µM | 1 | Cc1cccc(/C=C/c2nc3ccccc3c(=O)n2-c2ccc(C(=O)O)cc2)c1 |  |  |  |  |
| 27 µM | 24 µM | 36 µM | 9 µM | 3 | COc1cccc(/C=C/c2nc3ccccc3c(=O)n2-c2ccc(C(=O)O)cc2)c1 |  | 3 |  |  |
| > 300 µM | > 300 µM | 144 µM | 30 µM |  | C=CCOc1ccc(/C=C/c2nc3ccccc3c(=O)n2-c2ccc(C(=O)O)cc2)cc1 | 111 µM |  |  |  |
| > 300 µM |  | > 300 µM | 28 µM |  | O=C(O)c1ccc(-n2c(/C=C/c3ccccc3C(F)(F)F)nc3ccccc3c2=O)cc1 |  |  |  |  |
| 22 µM | 13 µM | 26 µM | 12 µM | 1 | O=C(O)c1ccc(-n2c(/C=C/c3cccc(C(F)(F)F)c3)nc3ccccc3c2=O)cc1 |  | 2 |  |  |
| 62 µM | 86 µM | 93 µM | 81 µM | 1 | Cc1ccccc1/C=C/c1nc2ccccc2c(=O)n1-c1ccc(C(=O)O)cc1 |  | 1 |  |  |
| > 300 µM | 21 µM | 31 µM | 6 µM | 4 | O=C(O)c1ccc(-n2c(/C=C/c3ccc4ccccc4c3)nc3ccccc3c2=O)cc1 | 14 µM |  |  |  |
| 24 µM | 52 µM | 30 µM | 17 µM | 3 | O=C(O)c1ccc(-n2c(/C=C/c3cccc(O)c3)nc3ccccc3c2=O)cc1 |  | 1 |  |  |
| > 300 µM | 94 µM | 106 µM | 34 µM | 3 | N#Cc1ccc(/C=C/c2nc3ccccc3c(=O)n2-c2ccc(C(=O)O)cc2)cc1 | 28 µM |  |  |  |
| > 300 µM | 112 µM | 162 µM | 36 µM | 3 | O=C(O)c1ccc(-n2c(/C=C/c3cccc([N+](=O)[O-])c3)nc3cc4c(cc3c2=O)OCO4)cc1 | 40 µM |  |  |  |
|  |  |  |  | 16 | O=C(O)c1ccc(-n2c(/C=C/c3cccc([N+](=O)[O-])c3)nc3ccc(Cl)cc3c2=O)cc1 |  | 7 |  |  |
| > 300 µM | > 300 µM | > 300 µM | 6 µM |  | O=C(O)c1ccc(-n2c(/C=C/c3ccc([N+](=O)[O-])cc3)nc3c(Cl)cc(Cl)cc3c2=O)cc1 | 9 µM |  |  |  |

| SMILES | IC50 (Glutamate receptor 1) | IC50 ([1]; read-out: IC50) | IC50 ([2]; read-out: IC50) | IC50 [3] | Ratio IC50 (Rattus norvegicus [5]) | IC50 [4] | Ratio IC50 (Rattus norvegicus [6]) | IC50 ([1]; oocyte) | IC50 ([2]; oocyte) |
| --- | --- | --- | --- | --- | --- | --- | --- | --- | --- |
| COc1ccc2nc(/C=C/c3cccc(C(=O)O)c3)n(-c3ccc(C(=O)O)cc3)c(=O)c2c1 | > 300 µM | > 300 µM | > 300 µM | 131 µM |  | > 300 µM |  |  |  |
| O=C(O)COc1ccc(/C=C/c2nc3ccccc3c(=O)n2-c2ccc(C(=O)O)cc2)cc1 | > 300 µM | > 300 µM | > 300 µM | > 300 µM |  | > 300 µM | 1 |  |  |
| O=C(O)c1ccc(/C=C/c2nc3ccccc3c(=O)n2-c2ccc(C(=O)O)cc2)cc1 | > 300 µM | > 300 µM | > 300 µM | > 300 µM |  | > 300 µM | 1 |  |  |
| COc1ccc(-n2c(/C=C/c3cccnc3)nc3ccc(I)cc3c2=O)cc1 | > 300 µM | > 300 µM | > 300 µM | > 300 µM |  | > 300 µM | 1 |  |  |
| COc1ccc2nc(/C=C/c3cccc([N+](=O)[O-])c3)n(-c3ccc(C#N)cc3)c(=O)c2c1 | > 300 µM | > 300 µM | > 300 µM | > 300 µM |  | > 300 µM | 1 |  |  |
| O=c1c2ccccc2nc(/C=C/c2cccc([N+](=O)[O-])c2)n1-c1ccccc1 | > 300 µM | > 300 µM | > 300 µM | > 300 µM |  | > 300 µM | 1 |  |  |
| O=C(O)c1ccc(-n2c(/C=C/c3cccc([N+](=O)[O-])c3)nc3ccc([N+](=O)[O-])cc3c2=O)cc1 | > 300 µM |  |  | 90 µM |  | 204 µM |  | Not Active | Not Active |
| O=c1c2cc(I)ccc2nc(/C=C/c2cccnc2)n1-c1cccc([N+](=O)[O-])c1 | > 300 µM | > 300 µM | > 300 µM | > 300 µM |  | > 300 µM | 1 |  |  |
| COc1ccc2nc(/C=C/c3cccc([N+](=O)[O-])c3)n(-c3ccc(C(N)=O)cc3)c(=O)c2c1 | > 300 µM | > 300 µM | 82 µM | > 300 µM |  | 58 µM | 1 |  |  |
| Cc1cccc(-n2c(/C=C/c3cccnc3)nc3ccc(I)cc3c2=O)c1 | > 300 µM | > 300 µM | > 300 µM | > 300 µM |  | 241 µM | 1 |  |  |
| Cc1nc2ccc(I)cc2c(=O)n1-c1ccc(C(=O)O)cc1 | > 300 µM | > 300 µM | > 300 µM | > 300 µM |  | > 300 µM | 1 |  |  |
| Cc1ccc(-n2c(/C=C/c3cccnc3)nc3ccc(I)cc3c2=O)cc1 | > 300 µM | > 300 µM | > 300 µM | > 300 µM |  | > 300 µM | 1 |  |  |
